This is a sample that favours compounds with a hit; in the whole collection about 2.3% have one here.
TRPC4 agonist: opens the mouse TRPC4 cation channel; hit rate 0.49% among 310,000; AID 2237; HEK293 TRPC4beta/mu-opioid, Fluo4 calcium fluorescence; active compounds read high; Q9QUQ5; B-score at 10 µM;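 active = B-score above 5 SD of library B-scores, and initial fluorescence ratio not above library mean plus 5 SD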;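 also: positive B-score marks a calcium rise read as TRPC4 activation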
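Technique: kinetic Fluo4 calcium fluorescence; Test system: TRPC4beta and mu-opioid receptor HEK293 stable cells; Measure: B-scored integrated calcium fluorescence ratio; Benchmarks: low control buffer alone, high control maximal DAMGO; Schedule: 45 min room-temperature Fluo4 loading, 110 s read.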
TRPC6 inhibitor: inhibitors of mouse TRPC6 channel; Q61143; hit rate 1.1% among 310,000; B-score at 10 µM; HEK293-TRPC6, membrane potential dye, ACh-evoked depolarization; active compounds read low;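 active = B-score under library mean minus 3 SD, initial fluorescence not abnormally high, positive integrated signal ratio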;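 also: B-score derived from integrated fluorescence ratio over the kinetic read; more negative B-score means stronger inhibition of depolarization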
TRPC4 PAM: allosteric potentiators of mouse TRPC4 channel; hit rate 0.42% among 310,000; HEK293 TRPC4beta/mu-opioid, DAMGO EC20, Fluo-4 Ca2+ flux; active compounds read high; Q9QUQ5; B-score at 10 µM;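 active = B-score of calcium response area above 5 SD of library B-scores, with initial fluorescence ratio within 5 SD of library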
TRPC6 activator: activators of mouse TRPC6 channel | HEK293-TRPC6 membrane potential dye fluorescence; active compounds read high | hit rate 0.13% among 310,000 | Q61143 | B-score at 10 µM | AID 2550;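 active = B-score of the integrated fluorescence ratio above library mean plus 3 SD, and starting fluorescence ratio within library mean plus 5 SD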;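 also: higher score means more depolarization so channel activation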
TRPC4 inh: inhibitors of mouse TRPC4 channel; Q9QUQ5; HEK293 TRPC4beta/mu-opioid, DAMGO-evoked Fluo4 calcium flux; active compounds read low; B-score at 10 µM; hit rate 0.39% among 300,000;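 active = B-score over 3 SD under the library average, no early fluorescence shift, positive overall ratio signal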
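Material: HEK293 cells with stable TRPC4beta plus mu-opioid receptor expression / Probe or stimulus: DAMGO in two steps, submaximal then maximal / Compound: single concentration per test compound / Technique: kinetic Fluo4 fluorescence imaging of calcium influx / Read-out: per-well B score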
Of the large screens only hits and unclear results are named; the others gave an inactive call; ! = not confirmed by another sample.

NC(=O)CSc1nnc(-c2cc3ccccc3o2)n1Cc1ccccc1	none
CCn1c(N2CCN(C(=O)/C=C/c3ccccc3)CC2)nc2ccccc21	TRPC4 agonist 94
CC(SCCc1ccccn1)C(=O)O (stereo unspecified)	none
CCOC(=O)CCn1c(=O)c2c(nc(Br)n2Cc2ccccc2)n(C)c1=O	TRPC4 inh -5
CCC(C)NC(=S)N1CCN(C(c2ccccc2)c2ccccc2)CC1 (stereo unspecified)	none
CCN(CCNC(=O)C1CCCN(c2ncnc3c2nc2n3CCCCC2)C1)Cc1ccccc1 (stereo unspecified)	TRPC4 PAM 19
CCn1c2ccc(F)cc2c2nnc(NN)nc21	TRPC4 PAM 18
O=C(C[n+]1ccccc1)Nc1ccc(Oc2ccccc2)cc1	none
COc1ccc(-c2noc(CN3CCCCC3c3nccn3C)n2)cc1 (stereo unspecified)	none
CSCCC(NC(=O)c1ccccc1)C(=O)Nc1ccc(NC(C)=O)cc1 (stereo unspecified)	TRPC6 inhibitor -5.2
O=C1S/C(=C\c2ccc(N3CCOCC3)o2)C(=O)N1c1ccccc1	none
O=C(CNC(=O)c1ccc2ccccc2c1)OCC(=O)N1CCN(S(=O)(=O)c2ccc3ccccc3c2)CC1	none
CCOCCCNC(=O)C(NC(=O)c1ccc(NC(C)=O)cc1)c1ccc(OC)cc1 (stereo unspecified)	none
CN(C)CCCN(C(=O)c1cc2ccccc2oc1=O)c1nc2ccc(F)cc2s1	none
Cc1ccc(N2C(=O)c3cccc4cccc(c34)C2=O)cc1	none
CCCCCCCc1c(O)nc(SCCN(C)C)[nH]c1=O	TRPC4 agonist 81, TRPC4 PAM 10
CC1CC(C)CN(CCCNC(=O)c2ccc3c(c2)NC(=O)CS3)C1 (stereo unspecified)	TRPC4 agonist 69
O=C(COC(=O)c1nc(Cl)ccc1Cl)c1ccccc1Cl	TRPC4 PAM 137
CC(C)NC(=O)C(Cc1ccccc1)N1C(=O)c2ccccc2C1=O (stereo unspecified)	none
C=CCn1cc(C(=O)NCCCOCC)c(=O)c2cc(S(=O)(=O)N(CC)CC)ccc21	none
O=C(c1ccc(S(=O)(=O)N2CCCCC2)cc1)N(c1ccccn1)C1CCCCC1	none
CCN(CC)S(=O)(=O)c1ccc(/C=C/C(=O)OCC(=O)Nc2ccc(S(N)(=O)=O)cc2)cc1	none
CCCN(CCC)CCCNC(=O)c1ccc2c(c1)N(CC)C(=O)c1ccccc1S2=O (stereo unspecified)	TRPC4 agonist 66
O=C(NCc1ccccn1)C1CCCN(Cc2cnn(-c3ccccc3)c2-n2cccc2)C1 (stereo unspecified)	TRPC4 agonist 53 (no result: TRPC4 inh)
COc1ccc(CN(C)CC(=O)Nc2ccc(Cl)cc2F)c(OC)c1	none
COc1cc(/C=C2\S/C(=N/S(=O)(=O)c3ccc(C)cc3)NC2=O)c([N+](=O)[O-])cc1OC	none
COc1ccccc1C(CCNCc1ccc(N(C)C)cc1)c1ccc(OC(C)C)cc1 (stereo unspecified)	TRPC4 agonist 47
CCCC(C(=O)NC1=NCCS1)c1ccccc1 (stereo unspecified)	none
CC(C)OP(=O)(OC(C)C)C(C)NC(=O)Cc1ccccc1 (stereo unspecified)	none
CCOC(=O)C1(CCOc2ccccc2)CCN(Cc2cnc(C)s2)CC1	TRPC4 agonist 115
CCN(CC)CCN(C(=O)C1=COCCO1)c1nc2ccc(C)cc2s1	none
COc1cc2c(cc1OC)CN(S(=O)(=O)c1cccs1)CC2	none
CCOC(=O)c1c(-c2ccc(OC)cc2)oc2ccc(O)cc12	TRPC4 PAM 17
CCCOc1ccc(N2CC(C(=O)NC3=NCCS3)CC2=O)cc1 (stereo unspecified)	none
COc1ccc(NC(=O)C2CCCN(c3nn4c(=O)cc(C)nc4s3)C2)c(OC)c1 (stereo unspecified)	none
Cc1nc2ccccc2n1CCCOc1ccccc1	none
COc1ccc(Nc2ncnc3ccccc23)cc1	none
O=C(c1ccccc1F)N1CCN(c2ccc([N+](=O)[O-])cc2-n2cccc2)CC1	TRPC4 PAM 18
Cc1ccc(C)c(N2C(=O)c3ccc(C(=O)OCC(=O)c4c(N)n(C)c(=O)n(C)c4=O)cc3C2=O)c1	TRPC4 PAM 11
COc1ccc(CN(C)CC(=O)Nc2sc3c(c2C#N)CCC3)cc1OC	TRPC4 inh -6
CCOC(=O)c1cc(C#N)c(Oc2ccc(F)cc2)nc1-c1ccccc1	TRPC4 inh -5
CN(C)C(CNC(=O)c1cc2ccccc2oc1=O)c1ccccc1 (stereo unspecified)	TRPC4 agonist 87, TRPC4 inh -6
